The term inhibition denotes the percentage by which the read-out fell short of the control. By IC50 is commonly meant the concentration at which inhibition is half-maximal.

This passage reports inhibition and IC50 results from ChEMBL document CHEMBL1765045, “Fine-tuning the selectivity of aldosterone synthase inhibitors: structure-activity and structure-selectivity insights from studies of heteroaryl substituted 1,2,5,6-tetrahydropyrrolo[3,2,1-ij]quinolin-4-one derivatives” (J Med Chem, 2011).

The target in data set [1] is T1, CYP1A2 (Homo sapiens, UniProt P05177).
T1 sequence (P05177 whole entry): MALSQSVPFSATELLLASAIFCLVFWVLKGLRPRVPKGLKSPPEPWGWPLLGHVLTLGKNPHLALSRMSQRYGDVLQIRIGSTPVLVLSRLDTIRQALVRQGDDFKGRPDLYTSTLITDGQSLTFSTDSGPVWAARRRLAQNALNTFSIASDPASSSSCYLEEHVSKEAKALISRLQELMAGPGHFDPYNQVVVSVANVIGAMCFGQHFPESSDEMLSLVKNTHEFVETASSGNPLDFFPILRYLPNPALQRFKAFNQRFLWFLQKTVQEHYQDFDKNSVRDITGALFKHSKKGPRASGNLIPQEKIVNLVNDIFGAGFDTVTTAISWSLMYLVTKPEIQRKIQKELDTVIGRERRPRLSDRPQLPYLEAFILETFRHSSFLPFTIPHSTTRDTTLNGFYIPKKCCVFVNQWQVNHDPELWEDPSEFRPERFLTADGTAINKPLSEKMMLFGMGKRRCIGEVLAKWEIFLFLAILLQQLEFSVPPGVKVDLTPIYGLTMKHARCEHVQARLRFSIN
Nature of the data set: Inhibition of human CYP1A2 expressed in baculovirus-infected insect microsomes at 10 uM. Format: ADME, Microsome. The essentials:
(§1)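 Recombinant human CYP1A2, 2B6, 2C9, 2C19, 2D6 or 3A4 in baculovirus-infected insect microsomes (Supersomes), run per manufacturer's protocol. Inhibitor at 1 and 10 μM; percent inhibition is the mean of two experiments.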

The target in data set [2] is T2, CYP2D6 (Homo sapiens, UniProt P10635). Nature of the data set: Inhibition of human CYP2D6 expressed in baculovirus-infected insect microsomes at 1 uM. The data set is classed as ADME, Microsome. Put shortly:
as §1

The target in data set [3] is T3, Cytochrome P450 11B1, mitochondrial (Homo sapiens, UniProt P15538).
T3 sequence (P15538 whole entry): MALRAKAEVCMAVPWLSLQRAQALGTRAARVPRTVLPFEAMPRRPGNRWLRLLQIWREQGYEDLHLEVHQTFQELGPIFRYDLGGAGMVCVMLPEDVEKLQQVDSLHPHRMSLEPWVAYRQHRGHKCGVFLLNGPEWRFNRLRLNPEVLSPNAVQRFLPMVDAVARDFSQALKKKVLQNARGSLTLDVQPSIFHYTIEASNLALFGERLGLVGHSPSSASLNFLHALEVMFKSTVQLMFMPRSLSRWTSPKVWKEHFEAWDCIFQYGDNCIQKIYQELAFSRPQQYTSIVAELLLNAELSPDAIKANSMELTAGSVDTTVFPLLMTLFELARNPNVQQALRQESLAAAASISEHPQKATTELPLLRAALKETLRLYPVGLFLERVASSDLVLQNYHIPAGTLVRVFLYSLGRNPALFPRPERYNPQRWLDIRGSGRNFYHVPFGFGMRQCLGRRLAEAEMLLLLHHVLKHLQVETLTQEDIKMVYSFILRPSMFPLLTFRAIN
Nature of the data set: Inhibition of human CYP11B1 expressed in hamster V79 MZh cells assessed as conversion of [4-14C]-11-deoxycorticosterone substrate by HPTLC assay. Format: cell-based. The essentials:
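V79 MZh hamster fibroblasts stably expressing human CYP11B1 or CYP11B2 incubated with [4-14C]-11-deoxycorticosterone, 100 nM, plus inhibitor at ≥3 concentrations. Reaction stopped with ethyl acetate, steroids extracted into the organic phase, and substrate conversion quantified by HPTLC with phosphoimaging. IC50 is the mean of at least three experiments.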

Data set [4] addresses T4, CYP3A4 (Homo sapiens, UniProt P08684). Nature of the data set: Inhibition of human CYP3A4 expressed in baculovirus-infected insect microsomes at 1 uM. The data set is classed as ADME, Microsome. The essentials:
as §1

Data set [5] addresses T5, CYP2B6 (Homo sapiens, UniProt P20813).
T5 sequence (P20813 whole entry): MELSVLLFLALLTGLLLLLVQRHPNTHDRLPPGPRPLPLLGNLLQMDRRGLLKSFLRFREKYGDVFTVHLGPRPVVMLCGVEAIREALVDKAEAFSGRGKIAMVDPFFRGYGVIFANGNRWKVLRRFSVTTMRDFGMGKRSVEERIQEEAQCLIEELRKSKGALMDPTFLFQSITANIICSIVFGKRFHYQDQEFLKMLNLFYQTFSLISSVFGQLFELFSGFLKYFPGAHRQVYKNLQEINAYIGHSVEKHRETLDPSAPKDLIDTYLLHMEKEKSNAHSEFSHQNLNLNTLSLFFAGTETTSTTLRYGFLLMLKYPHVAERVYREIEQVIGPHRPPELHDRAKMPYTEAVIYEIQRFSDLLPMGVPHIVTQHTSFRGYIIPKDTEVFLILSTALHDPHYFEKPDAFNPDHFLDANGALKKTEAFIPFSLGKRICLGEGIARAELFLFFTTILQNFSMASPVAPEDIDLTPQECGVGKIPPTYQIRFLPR
Nature of the data set: Inhibition of human CYP2B6 expressed in baculovirus-infected insect microsomes at 1 uM. Format: ADME, Microsome. The essentials:
as §1

In data set [6] the target is T6, Cytochrome P450 11B2, mitochondrial (Homo sapiens, UniProt P19099).
T6 sequence (P19099 whole entry): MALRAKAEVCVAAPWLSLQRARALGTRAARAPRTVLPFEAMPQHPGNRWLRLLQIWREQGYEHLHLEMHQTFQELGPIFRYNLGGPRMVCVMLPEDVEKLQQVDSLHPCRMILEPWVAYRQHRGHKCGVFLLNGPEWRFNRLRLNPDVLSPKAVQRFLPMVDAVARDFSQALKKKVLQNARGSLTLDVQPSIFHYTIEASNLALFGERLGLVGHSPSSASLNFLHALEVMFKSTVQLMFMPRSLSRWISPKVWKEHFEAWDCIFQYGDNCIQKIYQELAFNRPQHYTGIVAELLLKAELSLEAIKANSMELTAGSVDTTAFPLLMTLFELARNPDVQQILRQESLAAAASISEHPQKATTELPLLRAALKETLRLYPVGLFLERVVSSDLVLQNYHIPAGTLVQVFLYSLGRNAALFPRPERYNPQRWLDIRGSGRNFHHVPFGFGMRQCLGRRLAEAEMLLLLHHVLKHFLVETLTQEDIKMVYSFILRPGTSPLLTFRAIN
Nature of the data set: Inhibition of human CYP11B2 expressed in hamster V79 MZh cells assessed as conversion of [4-14C]-11-deoxycorticosterone substrate at 500 nM by HPTLC assay. The data set is classed as cell-based. Conditions: V79MZh. Put shortly:
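V79 MZh cells expressing human CYP11B2 given [4-14C]-11-deoxycorticosterone, 100 nM, with inhibitor at a single 500 nM concentration. Ethyl acetate extraction, then HPTLC/phosphoimager readout of conversion. Percent inhibition is the mean of at least three experiments.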

The target of data set [7] is T1, CYP1A2. Nature of the data set: Inhibition of human CYP1A2 expressed in baculovirus-infected insect microsomes at 1 uM. The data set is classed as ADME, Microsome. The essentials:
as §1

A further data set concerns the target CYP2C9 (Homo sapiens, UniProt P11712). Nature of the data set: Inhibition of human CYP2C9 expressed in baculovirus-infected insect microsomes at 10 uM. Format: ADME, Microsome. Put shortly: as §1
In data set [8] the target is T4, CYP3A4. Nature of the data set: Inhibition of human CYP3A4 expressed in baculovirus-infected insect microsomes at 10 uM. The data set is classed as ADME, Microsome. The essentials: as §1
Data set [9] concerns the target T5, CYP2B6. Nature of the data set: Inhibition of human CYP2B6 expressed in baculovirus-infected insect microsomes at 10 uM. The data set is classed as ADME, Microsome. The essentials: as §1
Data set [10] concerns the target T2, CYP2D6. Nature of the data set: Inhibition of human CYP2D6 expressed in baculovirus-infected insect microsomes at 10 uM. The data set is classed as ADME, Microsome. The essentials:
as §1

For another data set, the target named is CYP2C19 (Homo sapiens, UniProt P33261). Nature of the data set: Inhibition of human CYP2C19 expressed in baculovirus-infected insect microsomes at 1 uM. The data set is classed as ADME, Microsome. The essentials: as §1
Sequence of CYP2C19 (P33261 whole entry): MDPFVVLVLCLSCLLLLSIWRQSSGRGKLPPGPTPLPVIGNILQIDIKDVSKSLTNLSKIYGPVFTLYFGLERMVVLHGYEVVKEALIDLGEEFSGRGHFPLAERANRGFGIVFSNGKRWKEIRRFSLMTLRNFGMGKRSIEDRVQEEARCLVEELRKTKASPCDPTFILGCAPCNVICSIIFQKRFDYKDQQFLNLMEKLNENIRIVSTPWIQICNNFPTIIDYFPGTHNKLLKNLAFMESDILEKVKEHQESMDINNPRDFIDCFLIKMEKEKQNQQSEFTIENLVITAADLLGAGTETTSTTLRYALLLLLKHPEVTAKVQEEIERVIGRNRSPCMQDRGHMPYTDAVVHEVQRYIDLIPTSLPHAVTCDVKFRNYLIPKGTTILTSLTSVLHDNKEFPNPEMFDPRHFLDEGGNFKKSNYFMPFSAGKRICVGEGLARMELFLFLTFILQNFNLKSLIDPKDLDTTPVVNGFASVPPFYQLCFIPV

Sequence of CYP2C9 (P11712 whole entry): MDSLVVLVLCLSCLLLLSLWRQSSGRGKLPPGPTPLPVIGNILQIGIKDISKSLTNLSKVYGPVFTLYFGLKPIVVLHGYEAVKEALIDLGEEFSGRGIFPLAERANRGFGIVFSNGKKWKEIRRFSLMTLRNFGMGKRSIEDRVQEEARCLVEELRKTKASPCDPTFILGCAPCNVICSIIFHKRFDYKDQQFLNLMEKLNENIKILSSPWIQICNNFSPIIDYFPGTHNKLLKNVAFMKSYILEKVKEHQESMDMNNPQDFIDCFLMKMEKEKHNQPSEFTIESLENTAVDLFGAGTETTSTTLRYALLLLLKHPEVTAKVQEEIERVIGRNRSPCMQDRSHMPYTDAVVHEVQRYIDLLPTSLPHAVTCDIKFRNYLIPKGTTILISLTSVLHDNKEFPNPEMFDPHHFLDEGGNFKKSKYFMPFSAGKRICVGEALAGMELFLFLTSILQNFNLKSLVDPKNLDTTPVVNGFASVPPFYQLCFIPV
T4 sequence (P08684 whole entry): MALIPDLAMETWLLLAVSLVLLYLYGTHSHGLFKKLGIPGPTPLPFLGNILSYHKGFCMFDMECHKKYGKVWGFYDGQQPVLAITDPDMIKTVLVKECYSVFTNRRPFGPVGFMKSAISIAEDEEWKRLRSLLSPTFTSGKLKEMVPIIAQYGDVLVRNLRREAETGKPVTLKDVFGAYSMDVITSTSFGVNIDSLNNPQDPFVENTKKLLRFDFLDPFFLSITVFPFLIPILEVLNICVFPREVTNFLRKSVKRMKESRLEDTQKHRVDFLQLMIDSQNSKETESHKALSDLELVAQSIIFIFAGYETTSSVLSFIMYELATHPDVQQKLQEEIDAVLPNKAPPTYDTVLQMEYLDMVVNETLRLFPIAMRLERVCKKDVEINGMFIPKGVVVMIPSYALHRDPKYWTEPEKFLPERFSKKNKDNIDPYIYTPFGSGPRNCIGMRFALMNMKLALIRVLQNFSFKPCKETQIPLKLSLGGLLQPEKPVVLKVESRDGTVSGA
T2 sequence (P10635 whole entry): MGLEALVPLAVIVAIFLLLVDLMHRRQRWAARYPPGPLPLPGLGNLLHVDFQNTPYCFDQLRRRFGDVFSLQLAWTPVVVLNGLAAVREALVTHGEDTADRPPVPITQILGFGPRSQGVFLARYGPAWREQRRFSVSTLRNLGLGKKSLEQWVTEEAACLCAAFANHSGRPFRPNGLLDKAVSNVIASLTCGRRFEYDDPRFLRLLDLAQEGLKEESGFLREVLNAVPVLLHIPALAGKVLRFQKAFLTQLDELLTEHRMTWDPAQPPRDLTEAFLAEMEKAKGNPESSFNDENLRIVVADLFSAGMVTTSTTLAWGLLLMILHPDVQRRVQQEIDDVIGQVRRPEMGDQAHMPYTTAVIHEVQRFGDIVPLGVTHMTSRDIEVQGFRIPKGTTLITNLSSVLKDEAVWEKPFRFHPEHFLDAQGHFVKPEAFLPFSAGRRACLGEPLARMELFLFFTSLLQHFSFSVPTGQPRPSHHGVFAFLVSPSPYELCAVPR

Consider `O=C1CCc2cc(-c3cncc(-c4cccc(F)c4)c3)cc3c2N1CC3`, for which the inhibition at 10 µM against CYP1A2 [1] is 38%; at CYP2C9, 79%; on CYP3A4 [8] it was 43%; on CYP2B6 [9] it was 13%; on CYP2D6 [10], 9%. In addition, the inhibition at 1 µM against CYP2D6 [2] was less than 5%; against CYP3A4 [4], 37%; on CYP2B6 [5], less than 5%; against CYP1A2 [7], 9%. Moreover, the IC50 in data set [3] was determined as 490 nM. Also, in data set [6], the inhibition at 0.5 µM was 97%.

For `O=C1CCc2cc(-c3cccnc3)cc3c2N1CC3`, the inhibition at 10 µM is 43% on CYP1A2 [1]; 41% at CYP2C9; less than 5% on CYP3A4 [8]; less than 5% at CYP2B6 [9]; less than 5% against CYP2D6 [10]. Also, the inhibition at 1 µM is less than 5% against CYP2D6 [2]; less than 5% on CYP2C19; less than 5% at CYP3A4 [4]; less than 5% against CYP2B6 [5]; 8% at CYP1A2 [7]. Moreover, the IC50 in data set [3] was 715 nM. The inhibition at 0.5 µM in [6] was 90%.

For the compound `COc1cncc(-c2cc3c4c(c2)CCN4C(=O)CC3)c1`, the inhibition at 10 µM came out at 72% on CYP1A2 [1]; 42% against CYP2C9; 19% on CYP3A4 [8]; 8% against CYP2B6 [9]; 13% on CYP2D6 [10]. Further, the inhibition at 1 µM against CYP2D6 [2] was 9%; against CYP2C19, 7%; at CYP3A4 [4], 14%; against CYP2B6 [5], less than 5%; on CYP1A2 [7], 37%. Further, the IC50 in data set [3] stood at 247 nM. For the same compound, the inhibition at 0.5 µM in data set [6] came to 98%.

Consider `O=C1CCc2cc(-c3cccnc3)cc3c2N1CCC3`, for which the inhibition at 10 µM on CYP1A2 [1] stood at 83%; against CYP2C9 it was 40%; at CYP3A4 [8], 21%; at CYP2B6 [9], 36%. For the same compound, the inhibition at 1 µM on CYP2C19 worked out at 8%; on CYP3A4 [4], 6%; against CYP2B6 [5] it was 27%; against CYP1A2 [7], 41%. Moreover, in data set [3], the IC50 was 2300 nM. The inhibition at 0.5 µM in data set [6] is 95%.
